Results from ChEMBL document CHEMBL2169769, “Synthesis and biological characterization of protease-activated prodrugs of doxazolidine” (J Med Chem, 2012).
Calls of active or inactive are those of the source. No cut-off for these calls is given here.

What was measured:
MCF7 [1] = experiment: Cytotoxicity against human MCF7 cells incubated for 3 hrs measured after 3 to 4 hrs in absence of plasmin; format: functional, cell-based
MIA PaCa-2 [2] = experiment: Cytotoxicity against human MIAPaCa2 cells incubated for 3 hrs measured after 3 to 4 hrs in absence of plasmin; format: functional, cell-based
[3] = test system: COc1cccc2c1C(=O)c1c(O)c3c(c(O)c1C2=O)C[C@@](O)(C(=O)CO)C[C@@H]3O[C@H]1C[C@H]2[C@H](OCN2C(=O)OCc2ccc(NC(=O)[C@H](CCCCN)NC(=O)[C@H](Cc3ccccc3)NC(=O)[C@@H](C)NC(=O)CNC(C)=O)cc2)[C@H](C)O1; experiment: Activity of human cathepsin B assessed as enzyme catalytic turnover for compound hydrolysis at 50 uM at pH 6.5 in PBS buffer containing 10 mM N-acetylcysteine by RP-HPLC
Outline: (§1)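 Michaelis-Menten kinetics, substrate 10–400 µM at 37 °C. Plasmin: 0.2 U, PBS pH 7.4, 4 min. Cathepsin B: 0.08 U, PBS-NAC pH 6.5, 20 min. Quenched with equal volume ethanol, −20 °C ≥2 h, centrifuged, supernatant RP-HPLC at 480 nm. Rates (µM/min) fit by non-linear least squares; triplicates.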

[4] = test system: COc1cccc2c1C(=O)c1c(O)c3c(c(O)c1C2=O)C[C@@](O)(C(=O)CO)C[C@@H]3O[C@H]1C[C@H]2[C@H](OCN2C(=O)OCc2ccc(NC(=O)[C@H](CCCCN)NC(=O)[C@H](Cc3ccccc3)NC(=O)[C@@H](C)NC(=O)CNC(C)=O)cc2)[C@H](C)O1; experiment: Activity of human cathepsin B assessed as compound hydrolysis at 50 uM at pH 6.5 in PBS buffer containing 10 mM N-acetylcysteine by RP-HPLC; outline: as §1
MIA PaCa-2 [5] = experiment: Cytotoxicity against human MIAPaCa2 cells incubated for 3 hrs measured after 3 to 4 hrs in presence of plasmin; format: functional, cell-based
MCF7 [6] = experiment: Cytotoxicity against human MCF7 cells incubated for 3 hrs measured after 3 to 4 hrs in presence of plasmin; format: functional, cell-based
[7] = Prodrug conversion assessed as release of human plasmin induced active dozax at 50 uM pH 7.4 in PBS by RP-HPLC; format: ADME; settings: buffer, pH 7.4, 50 µM
Outline: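 50 µM prodrug with 1.2 µg/mL human plasmin in PBS pH 7.4 at 37 °C. Samples taken over time, ethanol-quenched, analysed by RP-HPLC at 480 nm for prodrug and dox; repeated runs fit to single-exponential association model.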

[8] = Prodrug conversion assessed as release of active dozax in absence of plasmin at 50 uM pH 7.4 in PBS by RP-HPLC; format: ADME; settings: buffer, pH 7.4, 50 µM
Outline: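 Enzyme-free control: 50 µM prodrug in PBS at 37 °C over 24 h, RP-HPLC monitoring dox at 480 nm.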

[9] = substrate: COc1cccc2c1C(=O)c1c(O)c3c(c(O)c1C2=O)C[C@@](O)(C(=O)CO)C[C@@H]3O[C@H]1C[C@H]2[C@H](OCN2C(=O)OCc2ccc(NC(=O)[C@H](CCCCN)NC(=O)[C@H](Cc3ccccc3)NC(=O)[C@@H](C)NC(=O)CNC(C)=O)cc2)[C@H](C)O1; experiment: Activity of human plasmin assessed as enzyme catalytic turnover for compound hydrolysis at 50 uM at pH 7.4 in PBS buffer by RP-HPLC; outline: as §1
[10] = substrate: COc1cccc2c1C(=O)c1c(O)c3c(c(O)c1C2=O)C[C@@](O)(C(=O)CO)C[C@@H]3O[C@H]1C[C@H]2[C@H](OCN2C(=O)OCc2ccc(NC(=O)[C@H](CCCCN)NC(=O)[C@H](Cc3ccccc3)NC(=O)[C@@H](C)NC(=O)CNC(C)=O)cc2)[C@H](C)O1; experiment: Activity of human plasmin assessed as compound hydrolysis at 50 uM at pH 7.4 in PBS buffer by RP-HPLC; outline: as §1

## COc1cccc2c1C(=O)c1c(O)c3c(c(O)c1C2=O)C[C@@](O)(C(=O)CO)C[C@@H]3O[C@H]1C[C@H](NC(=O)OCc2ccc(NC(=O)[C@H](CCCCN)NC(=O)[C@H](Cc3ccccc3)NC(=O)[C@@H](C)N)cc2)[C@H](O)[C@H](C)O1
MCF7 [1]
  IC50: < 1000 nM
MIA PaCa-2 [2]
  pIC50: inactive

## Cathepsin B (Homo sapiens) (from UniProt P07858)
[3]
  kcat: 0.49 s⁻¹
[4]
  Km: 108 µM
  Vmax: 1.32 µM/min

## COc1cccc2c1C(=O)c1c(O)c3c(c(O)c1C2=O)C[C@@](O)(C(=O)CO)C[C@@H]3O[C@H]1C[C@H]2[C@H](OCN2C(=O)OCc2ccc(NC(=O)[C@H](CCCCN)NC(=O)[C@H](Cc3ccccc3)NC(=O)[C@@H](C)N)cc2)[C@H](C)O1.O=P(O)(O)O
MIA PaCa-2 [5]
  Activity: Active
MCF7 [6]
  Activity: Active
MCF7 [1]
  pIC50: Active
MIA PaCa-2 [2]
  pIC50: Active
[7]
  Drug metabolism: Active
[8]
  Stability: Stable

B1: Plasminogen (Homo sapiens), P00747 (protein)
chain: MEHKEVVLLLLLFLKSGQGEPLDDYVNTQGASLFSVTKKQLGAGSIEECAAKCEEDEEFTCRAFQYHSKEQQCVIMAENRKSSIIIRMRDVVLFEKKVYLSECKTGNGKNYRGTMSKTKNGITCQKWSSTSPHRPRFSPATHPSEGLEENYCRNPDNDPQGPWCYTTDPEKRYDYCDILECEEECMHCSGENYDGKISKTMSGLECQAWDSQSPHAHGYIPSKFPNKNLKKNYCRNPDRELRPWCFTTDPNKRWELCDIPRCTTPPPSSGPTYQCLKGTGENYRGNVAVTVSGHTCQHWSAQTPHTHNRTPENFPCKNLDENYCRNPDGKRAPWCHTTNSQVRWEYCKIPSCDSSPVSTEQLAPTAPPELTPVVQDCYHGDGQSYRGTSSTTTTGKKCQSWSSMTPHRHQKTPENYPNAGLTMNYCRNPDADKGPWCFTTDPSVRWEYCNLKKCSGTEASVVAPPPVVLLPDVETPSEEDCMFGNGKGYRGKRATTVTGTPCQDWAAQEPHRHSIFTPETNPRAGLEKNYCRNPDGDVGGPWCYTTNPRKLYDYCDVPQCAAPSFDCGKPQVEPKKCPGRVVGGCVAHPHSWPWQVSLRTRFGMHFCGGTLISPEWVLTAAHCLEKSPRPSSYKVILGAHQEVNLEPHVQEIEVSRLFLEPTRKDIALLKLSSPAVITDKVIPACLPSPNYVVADRTECFITGWGETQGTFGAGLLKEAQLPVIENKVCNRYEFLNGRVQSTELCAGHLAGGTDSCQGDSGGPLVCFEKDKYILQGVTSWGLGCARPNKPGVYVRVSRFVTWIEGVMRNN
[9]
  kcat: 2.45 s⁻¹
[10]
  Km: 171 µM
  Vmax: 3.76 µM/min
